Shown are actives, neighbours in structure and some others; about 2.3% of the full set was active somewhere.
TRPC4 act – activators of mouse TRPC4 channel; Q9QUQ5; HEK293 TRPC4beta/mu-opioid, Fluo4 calcium fluorescence; active compounds read high; B-score at 10 µM; 310,000 tested, 0.49% active;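 active means B-score above 5 SD of library B-scores, and initial fluorescence ratio not above library mean plus 5 SD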;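 further: positive B-score marks a calcium rise read as TRPC4 activation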
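Incubation: 45 min room-temperature Fluo4 loading, 110 s read / System: HEK293 cells stably co-expressing mouse TRPC4beta and mu-opioid receptor / Signal: Fluo4 fluorescence, kinetic / Control set: buffer (low) and maximal DAMGO (high) / Measure: integrated baseline-normalised fluorescence ratio, converted to per-well B score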
TRPC6 inh – inhibitors of mouse TRPC6 channel; B-score at 10 µM; 310,000 tested, 1.1% active; HEK293-TRPC6, membrane potential dye, ACh-evoked depolarization; active compounds read low; Q61143; AID 2553;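 active means B-score under library mean minus 3 SD, initial fluorescence not abnormally high, positive integrated signal ratio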;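 further: B-score derived from integrated fluorescence ratio over the kinetic read; more negative B-score means stronger inhibition of depolarization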
TRPC6 activator – mouse TRPC6 channel activation; AID 2550; HEK293-TRPC6 membrane potential dye fluorescence; active compounds read high; B-score at 10 µM; 310,000 tested, 0.13% active; Q61143;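 active means B-score of the integrated fluorescence ratio above library mean plus 3 SD, and starting fluorescence ratio within library mean plus 5 SD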;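 further: higher score means more depolarization so channel activation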
TRPC4 inh – blocks the mouse TRPC4 cation channel; 300,000 tested, 0.39% active; B-score at 10 µM; HEK293 TRPC4beta/mu-opioid, DAMGO-evoked Fluo4 calcium flux; active compounds read low;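 active means B-score over 3 SD under the library average, no early fluorescence shift, positive overall ratio signal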
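Material: HEK293 cells with stable TRPC4beta plus mu-opioid receptor expression / Probe or stimulus: DAMGO in two steps, submaximal then maximal / Compound: single concentration per test compound / Technique: kinetic Fluo4 fluorescence imaging of calcium influx / Read-out: per-well B score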
TRPC4 potent – TRPC4 (mouse) allosteric potentiation; Q9QUQ5; HEK293 TRPC4beta/mu-opioid, DAMGO EC20, Fluo-4 Ca2+ flux; active compounds read high; B-score at 10 µM; 310,000 tested, 0.42% active; AID 2227;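 active means B-score of calcium response area above 5 SD of library B-scores, with initial fluorescence ratio within 5 SD of library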
TRPC4 spec 2 – mouse TRPC4 off-target activity of TRPC6 inhibitors, second screen; shares compounds with TRPC6 inh; HEK293 TRPC4/MOR, membrane potential dye fluorescence; channel activated by saturating DAMGO dose; inhibition, % at 10 µM; 920 tested, 42% active;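 active means compounds whose fluorescence signal differed from control wells by over 3 SD, either direction, in both duplicate plates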
TRPC4 spec – tests whether TRPC6 inhibitors also affect mouse TRPC4 | shares compounds with TRPC6 inh | HEK293 TRPC4/mu-opioid, membrane potential fluorescence | activity change, negative = inhibition, % at 10 µM | 920 tested, 61% active | AID 2777;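 active means rise or fall in signal beyond 3 SD of buffer-only wells in both replicate plates, either sign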;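 further: integrated kinetic ratio of fluorescence range over baseline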
HEK293 MPD ctr 2-1 – second counter-screen for TRPC6 inhibitors: parental HEK293 cells | signal change vs control, % at 10 µM | parental HEK293 membrane potential dye fluorescence; maximal acetylcholine challenge after compound addition | 920 tested, 31% active | AID 2779 | shares compounds with TRPC6 inh;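 active means membrane potential signal moving either way by over 3 SD of the maximum-effect control, in both duplicate plates, meaning non-specific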
HEK293 MPD ctr-1 – counter-screen for TRPC6 inhibitors: effect in parental HEK293 cells; shares compounds with TRPC6 inh; parental HEK293 membrane potential dye fluorescence; membrane potential signal change, % at 10 µM; 920 tested, 60% active; AID 2780;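 active means membrane potential signal shifting up or down by more than 3 SD of buffer-only wells, on both duplicate plates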
HEK293 MPD ctr-2 – parental HEK293 nonspecific activity of TRPC6 modulators | membrane potential dye fluorescence | 2,400 tested, 51% active | shares compounds with TRPC6 inh | membrane potential signal change, % at 10 µM | AID 488924;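 active means membrane potential signal moves up or down beyond 5 SD from buffer-only wells, on both duplicate plates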
HEK293 MPD ctr 2-2 – second counter-screen for TRPC6 modulators: effect in parental HEK293 cells; shares compounds with TRPC6 inh; membrane potential dye fluorescence; after compound, maximal acetylcholine stimulation; inhibition, % at 10 µM; 2,400 tested, 14% active; AID 488926;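 active means membrane potential signal drops by more than 5 SD from the mean control signal, in both duplicate plates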
TRPC4/MOR mod – selectivity of TRPC6 modulators against mouse TRPC4. shares compounds with TRPC6 inh. HEK293 TRPC4/mu-opioid, membrane potential fluorescence. percent change from control (negative = decrease, positive = increase), % at 10 µM. 2,400 tested, 69% active;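 active means membrane potential signal moved up or down beyond 5 SD of buffer control wells, in both duplicate plates, actives on both sides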
TRPC4/MOR inh 2 – second check of whether TRPC6 modulators also affect mouse TRPC4; AID 488928; 2,400 tested, 55% active; shares compounds with TRPC6 inh; HEK293 TRPC4/mu-opioid, membrane potential dye fluorescence; stimulated with maximal-effect DAMGO; inhibition, % at 10 µM;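 active means drop in membrane potential signal beyond 5 SD of the control wells in both duplicate plates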;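 further: TRPC4 counter screen for TRPC6 hits run under conditions tuned for TRPC6 not TRPC4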
TRPC6 block conf – mouse TRPC6 inhibitor confirmation | shares compounds with TRPC6 inh | HEK293-TRPC6, membrane potential dye, ACh-evoked depolarization | inhibition, % at 10 µM | 3,300 tested, 43% active | AID 488960;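 active means fluorescence ratio falls more than 5 SD below the full-stimulation control mean, in both duplicate runs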;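 further: integrated fluorescence ratio of peak minus minimum over baseline after agonist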
TRPC6 act confirm – confirmation of mouse TRPC6 activators. shares compounds with TRPC6 inh. HEK293-TRPC6 membrane potential dye fluorescence, FDSS. activation, % at 10 µM. 2,800 tested, 11% active;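 active means ratio signal rise beyond 5 SD above unstimulated control wells' mean, seen in both duplicate runs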
Each line names hits and unclear results; the compound was inactive in the other large screens (follow-up assays come after a bar, where shown).

CC1CCN(C(=O)c2ccc3c(c2NCCO)C(=O)c2ccccc2C3=O)CC1	TRPC6 inh -7.7 | HEK293 MPD ctr-2 -209% | HEK293 MPD ctr 2-2 inactive | TRPC4/MOR mod -35% | TRPC4/MOR inh 2 76% | TRPC6 block conf 51% | TRPC6 act confirm inactive
Cc1cccc(NC(=O)CSc2cc(C)c(C#N)c3nc4ccccc4n23)c1	none
Brc1cccc(CNc2nc3ccccc3n2CCN2CCCCC2)c1	none
Cc1ccc(C)c2nc3sc(C(=O)N4CCOCC4)c(N)c3cc12	TRPC4 act 74, TRPC6 inh -8.7, TRPC6 activator 33 | HEK293 MPD ctr-2 898% | HEK293 MPD ctr 2-2 inactive | TRPC4/MOR mod 128% | TRPC4/MOR inh 2 inactive | TRPC6 block conf inactive | TRPC6 act confirm 78%
COc1ccccc1NC(=O)c1c(N=Cc2ccccc2O)cnn1C	none
CN(CC(=O)Nc1ccccc1Br)CC(=O)Nc1ccccc1C(F)(F)F	none
CCOc1cc(C2Nc3cccc4cccc(c34)N2)ccc1O	TRPC6 inh -5.9 | HEK293 MPD ctr-2 -122% | HEK293 MPD ctr 2-2 inactive | TRPC4/MOR mod -28% | TRPC4/MOR inh 2 57% | TRPC6 block conf 41% | TRPC6 act confirm inactive
CSc1ccccc1OC1CCN(Cc2ccccc2)CC1	TRPC6 activator 12 | HEK293 MPD ctr-2 196% | HEK293 MPD ctr 2-2 inactive | TRPC4/MOR mod 40% | TRPC4/MOR inh 2 63% | TRPC6 block conf inactive | TRPC6 act confirm 77%
COc1cc(/C=N/Nc2nncc3ccccc23)cc(OC)c1OC	TRPC6 inh -7.93 | TRPC4 spec 2 inactive | TRPC4 spec -24.9% | HEK293 MPD ctr 2-1 inactive | HEK293 MPD ctr-1 -457.5% | TRPC6 block conf inactive | TRPC6 act confirm inactive
CCOC(=O)C1(CCCc2ccccc2)CCN(S(=O)(=O)N(C)C)CC1	none
CCNC(=O)/C(=C\C=C\c1ccccc1)NC(=O)c1ccc(Br)o1	none
O=C1C2CCCCC2C(=O)N1c1ccc(NC2CCN(Cc3ccccc3)CC2)c([N+](=O)[O-])c1 (stereo not drawn)	TRPC4 act 43, TRPC6 inh -6.35 | HEK293 MPD ctr-2 inactive | HEK293 MPD ctr 2-2 inactive | TRPC4/MOR mod 14.5% | TRPC4/MOR inh 2 51.0% | TRPC6 block conf inactive | TRPC6 act confirm inactive
Cc1ccc(SC(=O)c2c(C)noc2-c2cc(C)on2)cc1	none

Screening results deposited in PubChem by Johns Hopkins Ion Channel Center.
